Yeast tox: Compounds toxic to wild-type S. cerevisiae growth; A595 turbidity, 16 h; growth inhibition, % at 25 µM (by protocol); hit rate 0.3% among 30,000; AID 685;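 active = mutant and wild-type yeast strains alike exhibit over 30% growth inhibition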;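 note: 0% = untreated cell controls and 100% = YPD media blanks without cells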
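system = S. cerevisiae wild-type or eIF2Bepsilon-R284H mutant strain | buffer or medium = YPD medium | dosing = one dose, 25 µM compound, 0.2% DMSO | schedule = 16 h at 30 °C | measured by = A595 turbidity | evaluation = growth inhibition (%) versus cell controls and blanks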
Yeast eIF2B: modulators of yeast eIF2B activity | S. cerevisiae eIF2B-epsilon R284H, GCN4-lacZ luminescence | inhibition, % at 25 µM (by protocol) | hit rate 0.91% among 27,000;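 active = mutant luminescence inhibited past about 50% while wild type luminescence and mutant growth stay under set limits, limit read from the data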
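Assay system: yeast eIF2B-epsilon R284H mutant carrying GCN4–beta-galactosidase fusion / Buffer or medium: YPD / Incubation: 16 h growth with compound at 30 °C, 90 min Beta-Glo step / Detection: Beta-Glo luminescence after Z-buffer lysis, growth by 595 nm absorbance / Read-out: % inhibition of reporter signal and growth versus controls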
* marks the source's active call; other numbers are inactive results. Hits are enriched below; roughly 1% of the tested compounds scored in any of these assays.

Results for Cc1ccc2ccccc2c1Cn1c(-n2ccnc2)nc2c1c(=O)n(C)c(=O)n2C ?
Yeast tox: 8.5; Yeast eIF2B: 6.8

What do the screens show for `Cc1cc(/C=N/n2cnnc2)c(C)n1-c1ccccc1`?
Yeast tox: 12.7

How did CC1(C)CC(=O)c2cc(OCC(=O)N3CCOCC3)ccc2O1 do in these assays?
Yeast tox: 4.4; Yeast eIF2B: 27.3

What do the screens show for `CC1(C)CC2(CCO1)N1CC3(C)CN2CC(C)(C1)C3=O` (stereo not drawn)?
Yeast tox: 15.9; Yeast eIF2B: -19.5

How did Oc1ccc(Br)cc1-c1cc(-c2ccccc2)n[nH]1 do in these assays?
Yeast tox: 80.0*; Yeast eIF2B: 28.2

What do the screens show for `CCSCc1nnc(SCC(=O)c2ccc(OC)cc2)n1C`?
Yeast eIF2B: 11.3

What do the screens show for `C=CCN1C(=O)CSc2ccc(C(=O)NCCC3=CCCCC3)cc21`?
Yeast tox: 10.4; Yeast eIF2B: 13.4

How did CC(C)C(NC(=O)c1ccccc1)C(=O)NC1=NCCS1 (stereo not drawn) do in these assays?
Yeast tox: 14.0; Yeast eIF2B: 52.3*

Results for CCSc1nnc(NC(=O)c2csc3c2CCCC3)s1 ?
Yeast eIF2B: -2.6

Results for O=C(Nc1ccccc1C(=O)NC1CCCCC1)c1ccco1 ?
Yeast tox: -1.9; Yeast eIF2B: 16.6

What do the screens show for `CC1CCCN(C(=O)CCCn2c(=S)[nH]c3ccccc3c2=O)C1` (stereo not drawn)?
Yeast tox: 7.5; Yeast eIF2B: 18.9

What do the screens show for `Cc1nc(N)sc1-c1nnc(SCC(=O)Nc2nccs2)n1C`?
Yeast tox: 10.4; Yeast eIF2B: -29.6

What do the screens show for `COCC(=O)Nc1c(C(=O)Nc2ccccc2OC)oc2ccccc12`?
Yeast tox: -16.7; Yeast eIF2B: 10.1

Results for O=C(CCS(=O)CCC(=O)NCc1ccccc1)NCc1ccccc1 ?
Yeast tox: -11.1; Yeast eIF2B: 54.8*

How did Nc1ccc2c(c1)C(=O)C(=O)c1ccccc1-2 do in these assays?
Yeast tox: 38.3*

How did CN1CCN(C2=Cc3ccccc3Sc3cc(F)c(F)cc32)CC1 do in these assays?
Yeast tox: 94.2*; Yeast eIF2B: 75.3

Results for CCCCn1c(SCC(=O)Nc2cc(NC(=O)c3ccco3)ccc2C)nc2ccccc2c1=O ?
Yeast tox: -19.6; Yeast eIF2B: 8.3

How did COC(=O)c1cc2ccccc2oc1=O do in these assays?
Yeast tox: 4.5; Yeast eIF2B: 23.1

How did COc1cccc(OC)c1C(=O)Nc1cc(C)on1 do in these assays?
Yeast tox: 8.5; Yeast eIF2B: 30.0

What do the screens show for `COCC(=O)NC(c1ccccc1)c1ccccc1`?
Yeast tox: 8.7; Yeast eIF2B: 62.4*

What do the screens show for `Cc1cc(NC(=O)c2cc(-c3cccs3)on2)no1`?
Yeast tox: 30.7*; Yeast eIF2B: 0.3

How did CC(C)(C)OC(=O)N1CCC(C(=O)N[C@@H](Cc2ccccc2)C(=O)O)CC1 do in these assays?
Yeast tox: -16.2; Yeast eIF2B: 15.5

What do the screens show for `CC1(C)Cc2c(sc3c2c(=N)n(Cc2ccco2)c(=O)n3Cc2ccc(F)cc2)CO1`?
Yeast tox: -22.9; Yeast eIF2B: 56.6*

What do the screens show for `O=C(O)CN1CCCC1=Nc1ccccc1`?
Yeast tox: 8.3

How did CCn1ncc(C2=NOC(C(=O)NCc3ccc(Cl)cc3)C2)c1C (stereo not drawn) do in these assays?
Yeast tox: 12.8; Yeast eIF2B: 21.8

Results for COc1ccccc1-c1nnc2sc(COc3ccc(Cl)cc3)nn12 ?
Yeast tox: 2.1; Yeast eIF2B: 63.3*

Results for COc1ccccc1-c1nnc(SCC(=O)OC(C)C)o1 ?
Yeast tox: -2.3; Yeast eIF2B: 17.4

How did Cc1cc(=O)oc2cc(OCC(=O)N3CCCc4ccccc43)ccc12 do in these assays?
Yeast tox: 2.9; Yeast eIF2B: -7.3

What do the screens show for `Cc1cnc(NC(=O)CN(C)S(=O)(=O)c2ccc(Cl)cc2)s1`?
Yeast tox: -13.2; Yeast eIF2B: 54.3*

How did COc1ccc(OCC(=O)Nc2ncc3c(n2)CC(C)(C)CC3=O)cc1 do in these assays?
Yeast tox: -9.4; Yeast eIF2B: 3.2

Results for COC(=O)Nc1cc(C(F)(F)F)ccc1N1CCN(c2ccccc2)CC1 ?
Yeast tox: 8.2; Yeast eIF2B: 2.0

How did CN(C1CCCCC1)S(=O)(=O)c1ccc(NC(=O)C2CCCCC2C(=O)O)cc1 (stereo not drawn) do in these assays?
Yeast tox: -7.1

How did CN(CC(=O)Nc1ccccn1)S(=O)(=O)c1ccc(Cl)cc1 do in these assays?
Yeast tox: -9.7; Yeast eIF2B: -0.1

What do the screens show for `N#Cc1cc2c(nc1SCC(=O)Nc1sc3c(c1C#N)CCC3)CCCCCC2`?
Yeast tox: 17.5

How did CC1CCC(C(C)C)C(OC(=O)CSc2n[nH]c(=O)[nH]c2=O)C1 (stereo not drawn) do in these assays?
Yeast tox: -8.4; Yeast eIF2B: -64.3

How did Cc1ccc(CSCC(=O)Nc2ccc3c(c2)OCO3)cc1 do in these assays?
Yeast tox: 13.5

What do the screens show for `O=C(Nc1ccncc1)c1cc2ccccc2oc1=O`?
Yeast tox: 9.5; Yeast eIF2B: 50.3*

Results for Fc1cccc(-c2cc3nc(-c4ccccc4)cc(N4CCC5(CC4)OCCO5)n3n2)c1 ?
Yeast eIF2B: -2.0

Results for Cc1cccc(C)c1NC(=O)CSc1nc(-c2ccco2)cc(C(F)(F)F)n1 ?
Yeast tox: -10.9; Yeast eIF2B: 16.9

Results for Cc1[nH]c2ccccc2c1C(c1ccccn1)N1CCC(C(N)=O)CC1 (stereo not drawn) ?
Yeast tox: 0.8; Yeast eIF2B: -18.3

What do the screens show for `Cc1ccc(Cn2nnnc2CN2CCC(O)(c3ccc(F)cc3)CC2)cc1`?
Yeast tox: 2.3; Yeast eIF2B: 69.3*

Results for Cc1ccc(C)c(N=C2CCCN2Cc2ccccc2)c1C#N ?
Yeast eIF2B: 56.8*

What do the screens show for `CS(=O)(=O)Nc1ccccc1C(=O)N1CCN(c2ccccc2)CC1`?
Yeast tox: 14.1; Yeast eIF2B: 13.9

What do the screens show for `COc1cccc(C2NC(CC(C)C)(C(=O)O)C3C(=O)N(Cc4ccccc4)C(=O)C23)c1O` (stereo not drawn)?
Yeast tox: 17.7; Yeast eIF2B: 51.8*

What do the screens show for `O=C(Nc1cccnc1)c1cc2nc(C3CC3)cc(C(F)(F)F)n2n1`?
Yeast tox: 4.2; Yeast eIF2B: -0.5

Results for O=S(=O)(/N=C/c1c(O)ccc2ccccc12)c1cccs1 ?
Yeast tox: -8.1; Yeast eIF2B: 17.8

How did CCOC(=O)c1c(NC(=O)COC)sc2c1CCCC2 do in these assays?
Yeast tox: 2.3; Yeast eIF2B: 64.8*

What do the screens show for `O=C(CSc1nc(-c2ccco2)cc(C(F)(F)F)n1)Nc1ccccc1C(F)(F)F`?
Yeast tox: -4.0; Yeast eIF2B: 51.5*

What do the screens show for `CC(Sc1c[nH]c2ccccc12)C(=O)O` (stereo not drawn)?
Yeast tox: -1.5; Yeast eIF2B: -0.1

What do the screens show for `Cn1cccc1C1Nc2ccccc2NC2=C1C(=O)CC(C)(C)C2` (stereo not drawn)?
Yeast tox: 22.4; Yeast eIF2B: 5.4

Results for O=C(CSc1nnc(COc2ccccc2)n1-c1ccccc1)c1cccs1 ?
Yeast tox: -6.6; Yeast eIF2B: -8.7

What do the screens show for `O=C(OCn1ncc(Br)c(Br)c1=O)c1c(F)cccc1F`?
Yeast tox: 81.6*
